Test system: Fibroblast
Test: Multiplex assay against human fibroblast
Format: toxicity, cell-based
Outline: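 Live cells carried four stains from seeding: Hoechst33342, BioTracker Green Microtubule Cytoskeleton Dye, MitoTracker Red and Annexin V Alexa Fluor 680. They were imaged on a CQ1 microscope at 37°C and 5% CO2 after compound addition. Using CellPathfinder machine-learning gating, cells were split into Hoechst high-intensity objects or normal cells, normal cells into healthy, pyknosed or fragmented nuclei, and pyknosed cells into mitotic or apoptotic; tubulin, mitochondrial-mass and membrane-permeability phenotypes are per cents of healthy-nucleus cells.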

[1] = 12 h, 1 µM, compound concentration 1 uM, replicate 1
[2] = 12 h, 1 µM, compound concentration 1 uM, replicate 2
[3] = 12 h, 10 µM, compound concentration 10 uM, replicate 1
[4] = 12 h, 10 µM, compound concentration 10 uM, replicate 2
[5] = 24 h, 1 µM, compound concentration 1 uM, replicate 1
[6] = 24 h, 1 µM, compound concentration 1 uM, replicate 2
[7] = 24 h, 10 µM, compound concentration 10 uM, replicate 1
[8] = 24 h, 10 µM, compound concentration 10 uM, replicate 2

SMILES: CCn1cc(-c2ccnc3[nH]c(-c4cccc(CN(C)C)c4)cc23)c(-c2ccc(NC(=O)N(C)C)cc2)n1 [GSK-1070916]
- Population Apoptotic (%) [1]: 80%
- Population Fragmented Nuclei (%) [1]: 33%
- Population Healthy Nuclei (%) [1]: 51%
- Population Hoechst High Intensity Objects (%) [1]: 13%
- Population Membrane Permeable-Phenotype (%) [1]: 4%
- Population Mitochondria Different-Phenotype (%) [1]: 0%
- Population Mitotic Cells (%) [1]: 19%
- Population Normal (%) [1]: 86%
- Population Pyknosed Nuclei (%) [1]: 14%
- Population Tubulin-Different-Phenotype (%) [1]: 5%
- Total Cell Count [1]: 205
- Population Apoptotic (%) [2]: 25%
- Population Fragmented Nuclei (%) [2]: 56%
- Population Healthy Nuclei (%) [2]: 34%
- Population Hoechst High Intensity Objects (%) [2]: 46%
- Population Membrane Permeable-Phenotype (%) [2]: 26%
- Population Mitochondria Different-Phenotype (%) [2]: 6%
- Population Mitotic Cells (%) [2]: 75%
- Population Normal (%) [2]: 53%
- Population Pyknosed Nuclei (%) [2]: 9%
- Population Tubulin-Different-Phenotype (%) [2]: 13%
- Total Cell Count [2]: 83
- Population Apoptotic (%) [3]: 60%
- Population Fragmented Nuclei (%) [3]: 23%
- Population Healthy Nuclei (%) [3]: 56%
- Population Hoechst High Intensity Objects (%) [3]: 44%
- Population Membrane Permeable-Phenotype (%) [3]: 5%
- Population Mitochondria Different-Phenotype (%) [3]: 2%
- Population Mitotic Cells (%) [3]: 39%
- Population Normal (%) [3]: 55%
- Population Pyknosed Nuclei (%) [3]: 19%
- Population Tubulin-Different-Phenotype (%) [3]: 27%
- Total Cell Count [3]: 473
- Population Apoptotic (%) [4]: 33%
- Population Fragmented Nuclei (%) [4]: 54%
- Population Healthy Nuclei (%) [4]: 35%
- Population Hoechst High Intensity Objects (%) [4]: 49%
- Population Membrane Permeable-Phenotype (%) [4]: 4%
- Population Mitochondria Different-Phenotype (%) [4]: 13%
- Population Mitotic Cells (%) [4]: 66%
- Population Normal (%) [4]: 50%
- Population Pyknosed Nuclei (%) [4]: 9%
- Population Tubulin-Different-Phenotype (%) [4]: 52%
- Total Cell Count [4]: 127
- Population Apoptotic (%) [5]: 70%
- Population Fragmented Nuclei (%) [5]: 32%
- Population Healthy Nuclei (%) [5]: 56%
- Population Hoechst High Intensity Objects (%) [5]: 19%
- Population Membrane Permeable-Phenotype (%) [5]: 3%
- Population Mitochondria Different-Phenotype (%) [5]: 1%
- Population Mitotic Cells (%) [5]: 30%
- Population Normal (%) [5]: 80%
- Population Tubulin-Different-Phenotype (%) [5]: 5%
- Total Cell Count [5]: 222
- Population Apoptotic (%) [6]: 66%
- Population Fragmented Nuclei (%) [6]: 62%
- Population Healthy Nuclei (%) [6]: 26%
- Population Hoechst High Intensity Objects (%) [6]: 23%
- Population Membrane Permeable-Phenotype (%) [6]: 21%
- Population Mitochondria Different-Phenotype (%) [6]: 14%
- Population Mitotic Cells (%) [6]: 33%
- Population Normal (%) [6]: 76%
- Population Pyknosed Nuclei (%) [6]: 11%
- Population Tubulin-Different-Phenotype (%) [6]: 21%
- Total Cell Count [6]: 69
- Population Apoptotic (%) [7]: 49%
- Population Fragmented Nuclei (%) [7]: 24%
- Population Healthy Nuclei (%) [7]: 51%
- Population Hoechst High Intensity Objects (%) [7]: 50%
- Population Membrane Permeable-Phenotype (%) [7]: 0%
- Population Mitochondria Different-Phenotype (%) [7]: 10%
- Population Mitotic Cells (%) [7]: 50%
- Population Normal (%) [7]: 50%
- Population Pyknosed Nuclei (%) [7]: 24%
- Population Tubulin-Different-Phenotype (%) [7]: 31%
- Total Cell Count [7]: 430
- Population Apoptotic (%) [8]: 20%
- Population Fragmented Nuclei (%) [8]: 45%
- Population Healthy Nuclei (%) [8]: 40%
- Population Hoechst High Intensity Objects (%) [8]: 44%
- Population Membrane Permeable-Phenotype (%) [8]: 3%
- Population Mitochondria Different-Phenotype (%) [8]: 20%
- Population Mitotic Cells (%) [8]: 80%
- Population Normal (%) [8]: 55%
- Population Pyknosed Nuclei (%) [8]: 14%
- Population Tubulin-Different-Phenotype (%) [8]: 51%
- Total Cell Count [8]: 129

From ChEMBL document CHEMBL4689842, “EUbOPEN Chemogenomics Library wave 1” (2021)
